Calls of active or inactive are those of the source. The rule behind the calls is not given here.
Assays:
Cortical neurone [1] = assay: (§1) Neuroprotective activity against fibril amyloid beta (25 to 35)-induced cell death in Sprague-Dawley rat 5 days old neonatal primary cortical neurons assessed as increase in cell viability pretreated for 2 hrs followed by 10 uM fibril amyloid beta (25 to 35) addition measured after 48 hrs by MTT assay; assay type: functional, cell-based
In short: (§2)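 Cortical neurons pretreated 2 h with vehicle (0.1% DMSO) or compound at maximum nontoxic concentration. Then exposed at DIV5 to fibrillar Aβ25–35 (10 μM, 48 h) or at DIV10 to glutamate (30 μM, 24 h). MTT 0.5 mg/mL for 1 h, formazan dissolved in DMSO, OD read at 600 nm. Mean ± SD of three independent experiments.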

Cortical neurone [2] = assay: Neuroprotective activity against glutamate-induced cell death in Sprague-Dawley rat 10 days old neonatal primary cortical neurons assessed as cell death at maximum non toxic concentration pretreated for 2 hrs followed by 30 uM glutamate addition measured after 24 hrs by MTT assay (reference value: 41.22 +/- 3.40%); assay type: functional
Cortical neurone [3] = assay: as §1, with “day” for “days”, “as” for “as increase in”, “death at maximum non toxic concentration” for “viability”, “assay (reference value: 39.20 +/- 0.88%)” for “assay”; assay type: functional
In short: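 Rat cortical neurons from pups, papain-dissociated, cytosine arabinoside (5 μM, 1 day) to remove non-neuronal cells, used at DIV5. Vehicle 0.1% DMSO or compound pretreatment before fAβ25–35 (aged 1 week at 37 °C). Viability by MTT reduction: 0.5 mg/mL for 1 h, formazan dissolved in DMSO, OD600. Mean ± SD of three independent experiments.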

Cortical neurone [4] = assay: (§3) Neuroprotective activity against glutamate-induced cell death in Sprague-Dawley rat 10 days old neonatal primary cortical neurons assessed as increase in cell viability pretreated for 2 hrs followed by 30 uM glutamate addition measured after 24 hrs by MTT assay; assay type: functional, cell-based; in short: as §2
[5] = Antioxidant activity assessed as ABTS radical cation scavenging activity by measuring trolox equivalents by spectrophotometric analysis; assay type: functional
[6] = Anti-inflammatory activity in Sprague-Dawley rat primary mixed glial cells assessed as inhibition of LPS-induced NO production pretreated for 2 hrs followed by LPS addition measured after 48 hrs by Griess assay; assay type: functional, cell-based; conditions: Glial cell
In short: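 Mixed cortical glia kept 3 days in DMEM/F12 with 10% FBS, medium changed, 4 more days, then 9 days in Neurobasal/B27 (16 days total). Cultures activated 2 days after medium refresh with 100 ng/mL LPS for 48 h, with compound at maximum nontoxic concentration. Medium nitrite read by Griess reagent at 540 nm against NaNO2 standard. Mean ± SD, three independent experiments.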

Cortical neurone [7] = assay: (§4) Neuroprotective activity against fibril amyloid beta (25 to 35)-induced cell death in Sprague-Dawley rat 5 days old neonatal primary cortical neuron assessed as inhibition of fibril amyloid beta (25 to 35)-induced decrease in MAP2 level at 50 uM pretreated for 2 hrs followed by 10 uM fibril amyloid beta (25 to 35) addition measured after 48 hrs by fluorescein isothiocyanate dye-based immunocytochemistry analysis; assay type: functional
In short: (§5)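 Cortical neurons at DIV5 (fibrillar Aβ25–35 10 μM, 48 h) or DIV10 (glutamate 30 μM, 24 h), after 2 h with 50 μM compound. Fixed in 4% paraformaldehyde, permeabilized with Triton X-100, blocked with donkey serum. Stained with anti-MAP2 and anti-tau (1:100, overnight at 4 °C), then FITC and RRX secondaries. Integrated density relative to vehicle. Mean ± SEM, n=3.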

Cytochrome P450 3A4 = Cytochrome P450 3A4 (Homo sapiens, UniProt P08684); assay: Inhibition of CYP3A4 in human liver microsomes; assay type: ADME
Sequence of Cytochrome P450 3A4 (P08684 whole entry): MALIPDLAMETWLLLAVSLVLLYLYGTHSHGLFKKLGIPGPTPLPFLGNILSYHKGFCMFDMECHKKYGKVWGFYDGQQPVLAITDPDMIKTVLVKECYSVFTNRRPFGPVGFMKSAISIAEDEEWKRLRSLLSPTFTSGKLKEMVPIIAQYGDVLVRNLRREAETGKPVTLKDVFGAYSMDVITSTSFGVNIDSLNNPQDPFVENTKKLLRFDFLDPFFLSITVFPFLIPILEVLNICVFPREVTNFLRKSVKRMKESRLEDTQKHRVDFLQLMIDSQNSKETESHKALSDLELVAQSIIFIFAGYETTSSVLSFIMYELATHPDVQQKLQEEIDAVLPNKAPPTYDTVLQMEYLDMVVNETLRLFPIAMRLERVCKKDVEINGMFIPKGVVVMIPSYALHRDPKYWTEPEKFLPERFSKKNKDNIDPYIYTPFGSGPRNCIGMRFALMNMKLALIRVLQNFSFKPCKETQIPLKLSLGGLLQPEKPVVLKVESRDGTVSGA

[8] = Anti-inflammatory activity in Sprague-Dawley rat primary mixed glial cells assessed as inhibition of LPS-induced NO production at 50 uM pretreated for 2 hrs followed by LPS addition measured after 48 hrs by Griess assay (reference value: 100%); assay type: functional, Primary glial cell; set-up: scale not given: the % may be the effect or the level left
Cortical neurone [9] = assay: as §1, with “neuron” for “neurons”, “viability at 50 uM” for “viability”, “calcein AM dye-based confocal laser scanning microscopic analysis” for “MTT assay”; assay type: functional
In short: (§6)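 Rat pup cortical neurons in Neurobasal/B27, given 5 μM cytosine arabinoside for 1 day. Used at DIV5 for Aβ25–35 fibrils (aged 1 week at 37 °C; 10 μM, 48 h) or DIV10 for glutamate (30 μM, 24 h), after 2 h with 50 μM compound or 0.1% DMSO. Cells loaded with 1 μM calcein AM and ethidium homodimer-1 for 30 min at room temperature, imaged by confocal microscopy. Live-cell count and integrated density expressed relative to vehicle. Mean ± SEM, n=3.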

Cortical neurone [10] = assay: as §4, with “tau protein” for “MAP2”; assay type: functional; in short: as §5
Cortical neurone [11] = assay: (§7) Neuroprotective activity against glutamate-induced cell death in Sprague-Dawley rat 10 days old neonatal primary cortical neuron assessed as inhibition of glutamate-induced decrease in tau level at 50 uM pretreated for 2 hrs followed by 30 uM glutamate addition measured after 24 hrs by fluorescein isothiocyanate dye-based immunocytochemistry analysis; assay type: functional; in short: as §5
Mus musculus [12] = assay: Antialzheimer activity in APPswe/PSEN1dE9 double transgenic C57BL/6J mouse model of Alzheimer's disease assessed as increase in nesting score at 30 mg/kg/day administered via oral gavage over 60 days by nesting test; assay type: functional, organism-based
In short: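 Female APP/PS1 C57BL/6J mice, 5 months old, given compound by oral gavage at 30 mg/kg/day for 60 days. Wild-type siblings received vehicle. Two nestlets (about 5 g) placed in the cage 1 h before the dark cycle. Nest score and unshredded nestlet weight recorded. Mean ± SD per group.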

Mus musculus [13] = assay: Antialzheimer activity in APPswe/PSEN1dE9 double transgenic C57BL/6J mouse model of Alzheimer's disease assessed as decrease in number of unshredded nestlets at 30 mg/kg/day administered via oral gavage over 60 days by nesting test
Cortical neurone [14] = assay: as §7, with “MAP2” for “tau”; assay type: functional; in short: as §5
Cortical neurone [15] = assay: as §3, with “neuron” for “neurons”, “viability at 50 uM” for “viability”, “calcein AM dye-based confocal laser scanning microscopic analysis” for “MTT assay”; assay type: functional; in short: as §6

Oc1ccc(-c2cc3cc(Br)cc(O)c3o2)cc1O
EC50 (Cortical neurone [1]): 36.5 µM | Activity (Cortical neurone [2]): 31.45% | Activity (Cortical neurone [3]): 16.95% | EC50 (Cortical neurone [4]): > 50 µM | Activity [5]: 0.06 mMequiv | EC50 [6]: > 100 µM | inhibition (Cortical neurone [7]): Active | IC50 (Cytochrome P450 3A4): 23.5 µM | Activity [8]: 86.85% | Activity (Cortical neurone [9]): Active | inhibition (Cortical neurone [10]): inactive

Oc1ccc(-c2cc3c(Br)ccc(O)c3o2)cc1O
EC50 (Cortical neurone [1]): 26.7 µM | Activity (Cortical neurone [2]): 40.83% | Activity (Cortical neurone [3]): 4.11% | EC50 (Cortical neurone [4]): > 0.5 µM | Activity [5]: 0.12 mMequiv | EC50 [6]: > 100 µM | inhibition (Cortical neurone [7]): Active | Activity [8]: 61.64% | Activity (Cortical neurone [9]): Active | inhibition (Cortical neurone [10]): inactive

CCOC(=O)/C=C/c1ccc(/C=C/c2cc(O)c(O)c(O)c2)cc1
inhibition (Cortical neurone [11]): Active | EC50 (Cortical neurone [1]): 40.9 µM | Activity (Cortical neurone [2]): 28.05% | Activity (Cortical neurone [3]): 19.23% | Activity (Mus musculus [12]): inactive | Activity (Mus musculus [13]): inactive | inhibition (Cortical neurone [14]): Active | EC50 (Cortical neurone [4]): > 50 µM | Activity [5]: 0.14 mMequiv | EC50 [6]: 99.2 µM | IC50 (Cytochrome P450 3A4): 36.2 µM | Activity [8]: 72.93% | Activity (Cortical neurone [15]): Active | Activity (Cortical neurone [9]): Active | inhibition (Cortical neurone [10]): inactive

Reference: ChEMBL document CHEMBL4043092, “Neuroprotective and Antineuroinflammatory Effects of Hydroxyl-Functionalized Stilbenes and 2-Arylbenzo[b]furans” (J Med Chem, 2017)
